Experimental data: ChEMBL document CHEMBL4689842, “EUbOPEN Chemogenomics Library wave 1” (2021)
Values joined by “and” are separate entries in the source; they are usually repeats but may differ in a detail not shown here. Equal values may be shown once.

Tested on: HEK-293T
Test: Multiplex assay against HEK293T;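 as to Population Tubulin-Different-Phenotype (%): share of the cells with healthy nuclei that show this phenotype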
Format: toxicity, cell-based
Conditions: human
Procedure, shortened: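 Cells stained live at seeding with Hoechst33342, BioTracker Green Microtubule Cytoskeleton Dye, MitoTracker Red and Annexin V Alexa Fluor 680 were imaged on a CQ1 microscope at 37°C and 5% CO2 after compound addition. Their classification by CellPathfinder machine-learning gating ran from Hoechst high-intensity objects versus normal cells, to healthy, pyknosed or fragmented nuclei among normal cells, to mitotic or apoptotic among pyknosed cells. Tubulin, mitochondrial-mass and membrane-permeability phenotypes are per cents of healthy-nucleus cells.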

[1] = 12 h, 1 µM, compound concentration 1 uM, replicate 1
[2] = 12 h, 1 µM, compound concentration 1 uM, replicate 2
[3] = 12 h, 10 µM, compound concentration 10 uM, replicate 1
[4] = 12 h, 10 µM, compound concentration 10 uM, replicate 2
[5] = 24 h, 1 µM, compound concentration 1 uM, replicate 1
[6] = 24 h, 1 µM, compound concentration 1 uM, replicate 2
[7] = 24 h, 10 µM, compound concentration 10 uM, replicate 1
[8] = 24 h, 10 µM, compound concentration 10 uM, replicate 2
[9] = 48 h, 10 µM, compound concentration 10 uM, replicate 1
[10] = 48 h, 10 µM, compound concentration 10 uM, replicate 2

COc1cc2nccc(Oc3ccc(NC(=O)Nc4cc(C)on4)c(Cl)c3)c2cc1OC.O
Population Apoptotic (%) [1]: 28% and 23%
Population Fragmented Nuclei (%) [1]: 14%
Population Healthy Nuclei (%) [1]: 55% and 71%
Population Hoechst High Intensity Objects (%) [1]: 12% and 10%
Population Mitotic Cells (%) [1]: 72% and 76%
Population Normal (%) [1]: 87% and 89%
Population Pyknosed Nuclei (%) [1]: 30% and 14%
Total Cell Count [1]: 660 and 667
Population Apoptotic (%) [2]: 18% and 12%
Population Fragmented Nuclei (%) [2]: 3% and 9%
Population Healthy Nuclei (%) [2]: 86%
Population Hoechst High Intensity Objects (%) [2]: 2%
Population Mitotic Cells (%) [2]: 81% and 87%
Population Normal (%) [2]: 97%
Population Pyknosed Nuclei (%) [2]: 10% and 4%
Total Cell Count [2]: 918 and 1845
Population Apoptotic (%) [3]: 82%
Population Fragmented Nuclei (%) [3]: 11%
Population Healthy Nuclei (%) [3]: 21%
Population Hoechst High Intensity Objects (%) [3]: 13%
Population Membrane Permeable-Phenotype (%) [3]: 2%
Population Mitochondria Different-Phenotype (%) [3]: 100%
Population Mitotic Cells (%) [3]: 17%
Population Normal (%) [3]: 86%
Population Tubulin-Different-Phenotype (%) [3]: 97%
Total Cell Count [3]: 260
Population Apoptotic (%) [4]: 59%
Population Fragmented Nuclei (%) [4]: 3%
Population Healthy Nuclei (%) [4]: 30%
Population Hoechst High Intensity Objects (%) [4]: 1%
Population Membrane Permeable-Phenotype (%) [4]: 8%
Population Mitochondria Different-Phenotype (%) [4]: 88%
Population Mitotic Cells (%) [4]: 40%
Population Normal (%) [4]: 98%
Population Pyknosed Nuclei (%) [4]: 66%
Population Tubulin-Different-Phenotype (%) [4]: 94%
Total Cell Count [4]: 226
Population Apoptotic (%) [5]: 39% and 22%
Population Fragmented Nuclei (%) [5]: 14% and 17%
Population Healthy Nuclei (%) [5]: 63% and 74%
Population Hoechst High Intensity Objects (%) [5]: 11% and 8%
Population Membrane Permeable-Phenotype (%) [5]: 10%
Population Mitotic Cells (%) [5]: 60% and 77%
Population Normal (%) [5]: 88% and 92%
Population Pyknosed Nuclei (%) [5]: 22% and 8%
Total Cell Count [5]: 680 and 875
Population Healthy Nuclei (%) [6]: 89% and 68%
Population Hoechst High Intensity Objects (%) [6]: 4% and 3%
Population Membrane Permeable-Phenotype (%) [6]: 14% and 8%
Population Mitotic Cells (%) [6]: 81% and 95%
Population Normal (%) [6]: 95% and 96%
Population Apoptotic (%) [7]: 89%
Population Fragmented Nuclei (%) [7]: 12%
Population Healthy Nuclei (%) [7]: 30%
Population Hoechst High Intensity Objects (%) [7]: 14%
Population Membrane Permeable-Phenotype (%) [7]: 3%
Population Mitochondria Different-Phenotype (%) [7]: 100%
Population Mitotic Cells (%) [7]: 10%
Population Normal (%) [7]: 85%
Population Pyknosed Nuclei (%) [7]: 56%
Population Tubulin-Different-Phenotype (%) [7]: 100%
Total Cell Count [7]: 253
Population Apoptotic (%) [8]: 76%
Population Fragmented Nuclei (%) [8]: 2%
Population Healthy Nuclei (%) [8]: 50%
Population Hoechst High Intensity Objects (%) [8]: 1%
Population Membrane Permeable-Phenotype (%) [8]: 2%
Population Mitochondria Different-Phenotype (%) [8]: 98%
Population Mitotic Cells (%) [8]: 23%
Population Normal (%) [8]: 98%
Population Pyknosed Nuclei (%) [8]: 47%
Population Tubulin-Different-Phenotype (%) [8]: 97%
Total Cell Count [8]: 258
Population Apoptotic (%) [9]: 73%
Population Fragmented Nuclei (%) [9]: 14%
Population Healthy Nuclei (%) [9]: 40%
Population Hoechst High Intensity Objects (%) [9]: 11%
Population Membrane Permeable-Phenotype (%) [9]: 2%
Population Mitochondria Different-Phenotype (%) [9]: 96%
Population Mitotic Cells (%) [9]: 26%
Population Normal (%) [9]: 88%
Population Pyknosed Nuclei (%) [9]: 45%
Population Tubulin-Different-Phenotype (%) [9]: 98%
Total Cell Count [9]: 272
Population Apoptotic (%) [10]: 83%
Population Fragmented Nuclei (%) [10]: 3%
Population Healthy Nuclei (%) [10]: 72%
Population Hoechst High Intensity Objects (%) [10]: 2%
Population Membrane Permeable-Phenotype (%) [10]: 1%
Population Mitochondria Different-Phenotype (%) [10]: 91%
Population Mitotic Cells (%) [10]: 16%
Population Normal (%) [10]: 97%
Population Pyknosed Nuclei (%) [10]: 23%
Total Cell Count [10]: 292
